IC50, Ratio and MIC data for nine compounds are collected here from ChEMBL document CHEMBL3085642, “Synthesis and evaluation of novel 4-nitropyrrole-based 1,3,4-oxadiazole derivatives as antimicrobial and anti-tubercular agents” (Eur J Med Chem, 2013).

Broadly, the IC50 is the concentration that inhibits the measured activity by half. Usually MIC stands for the least concentration at which growth counts as inhibited.

For one assay, the system named is Vero. The assay is described as follows: Cytotoxicity against african green monkey Vero cells after 72 hrs by MTT assay. The note with it: Chlorocebus sabaeus. The format is cell-based. In short, it runs like this:
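Vero cells were exposed to compounds for 72 h. Viability was measured by cellular conversion of MTT into formazan (non-radioactive proliferation assay), and the cytotoxic concentration was reported as IC50.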
A general note: Tetrazolium dyes change colour on reduction, which living cells bring about.

The test system of assay [1] is Candida albicans. The assay is described as follows: Ratio of ampotericin-B MIC to compound MIC against Candida albicans. It counts as functional.
The test system of assay [2] is Staphylococcus aureus. The assay is described as follows: Ratio of ciprofloxacin MIC to compound MIC against methicillin-susceptible Staphylococcus aureus ATCC 35556. The format is functional.
For assay [3], the system named is Staphylococcus aureus. The assay is described as follows: Ratio of ciprofloxacin MIC to compound MIC against Staphylococcus aureus ATCC 25923. The format is functional.
The subject of assay [4] is Mycobacterium tuberculosis. The assay is described as follows: Antitubercular activity against Mycobacterium tuberculosis H37Rv after 7 days by resazurin microtitre assay. It counts as functional. The note with it: 168 h.
The test system of assay [5] is Candida albicans. As to the kind of experiment: Antifungal activity against Candida albicans after 48 hrs by two fold agar dilution method. The format is functional. The method in brief: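 Two-fold serial dilutions in DMSO were tested against C. albicans by agar dilution. Cultures were incubated for 48 h at 35 °C and growth was monitored. MIC was taken as the lowest concentration (highest dilution) that arrested fungal growth.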
In general terms: In agar dilution, organisms are placed on agar that contains the substance at set levels.

Assay [6] has as its system Staphylococcus aureus. The assay is described as follows: Antibacterial activity against methicillin-resistant Staphylococcus aureus ATCC 43866 by broth dilution method. It counts as functional. On the technique in general: In broth dilution the organism is exposed to a series of concentrations in liquid medium.
For assay [7], the system named is Staphylococcus aureus. As to the kind of experiment: Antibacterial activity against methicillin-susceptible Staphylococcus aureus ATCC 35556 by broth dilution method. The format is functional.
The test system of a further assay is Klebsiella pneumoniae. The assay is described as follows: Antibacterial activity against Klebsiella pneumoniae by two fold broth dilution method. The format is functional.
Assay [8] concerns Escherichia coli. The assay is described as follows: Antibacterial activity against Escherichia coli ATCC 25922 by two fold broth dilution method. The format is functional.
Assay [9] has as its system Bacillus spizizenii. As to the kind of experiment: Antibacterial activity against Bacillus subtilis ATCC 6633 by two fold broth dilution method. It counts as functional.
For assay [10], the system named is Staphylococcus aureus. The assay is described as follows: Antibacterial activity against Staphylococcus aureus ATCC 25923 by two fold broth dilution method. It counts as functional.
The subject of assay [11] is Escherichia coli. As to the kind of experiment: Ratio of ciprofloxacin MIC to compound MIC against Escherichia coli ATCC 25922. The format is functional.
Assay [12] relates to Bacillus spizizenii. As to the kind of experiment: Ratio of ciprofloxacin MIC to compound MIC against Bacillus subtilis ATCC 6633. It counts as functional.

Values after ≈ are worked out from the molar mass of the structure shown.

In the assay on Vero, `Cn1cc([N+](=O)[O-])cc1-c1nnc(-c2ccccc2OC(F)(F)F)o1` gave an IC50 of 308 µM. In addition, the Ratio with Candida albicans [1], in the assay on Staphylococcus aureus [2] and in the assay with Staphylococcus aureus [3] was 2 throughout. Besides, the MIC in [4] turned out to be 3.8 µg/mL (≈ 10.7 µM); in the assay on Candida albicans [5], 1.56 µg/mL (≈ 4.4 µM); against Staphylococcus aureus [6] it was 1.56 µg/mL (≈ 4.4 µM); in the assay on Staphylococcus aureus [7], 0.39 µg/mL (≈ 1.1 µM); against Klebsiella pneumoniae, 12.5 µg/mL (≈ 35.3 µM); against Escherichia coli [8], 3.12 µg/mL (≈ 8.82 µM). The MIC is 1.56 µg/mL (≈ 4.4 µM) in the assay on Bacillus spizizenii [9] and 0.78 µg/mL (≈ 2.2 µM) in the assay with Staphylococcus aureus [10].
For the compound `Cn1cc([N+](=O)[O-])cc1-c1nnc(-c2cc3ccccc3[nH]2)o1`, the IC50 in the assay on Vero turned out to be 109 µM. Moreover, the Ratio in the assay with Candida albicans [1], in the assay with Staphylococcus aureus [2] and with Staphylococcus aureus [3] was 2 in each case. The MIC with Candida albicans [5] turned out to be 1.56 µg/mL (≈ 5.04 µM); against Staphylococcus aureus [6], 1.56 µg/mL (≈ 5.04 µM); against Staphylococcus aureus [7], 0.39 µg/mL (≈ 1.26 µM); against Klebsiella pneumoniae, 12.5 µg/mL (≈ 40.4 µM); with Escherichia coli [8], 6.25 µg/mL (≈ 20.2 µM); in the assay on Bacillus spizizenii [9], 1.56 µg/mL (≈ 5.04 µM). The compound also came in with an MIC against Staphylococcus aureus [10] of 0.78 µg/mL (≈ 2.52 µM).
In turn, `O=[N+]([O-])c1c[nH]c(-c2nnc(-c3cc(-c4ccccc4)nc4ccc(Cl)cc34)o2)c1` showed an IC50 in the assay on Vero of 281 µM. Further, the Ratio in the assay with Escherichia coli [11] is reported as 2. For the same compound, the MIC in assay [4] turned out to be 97.2 µg/mL (≈ 233 µM); in the assay on Candida albicans [5] it was 1.56 µg/mL (≈ 3.73 µM); in the assay on Staphylococcus aureus [6], 3.12 µg/mL (≈ 7.48 µM); in the assay with Staphylococcus aureus [7], 1.56 µg/mL (≈ 3.73 µM); against Klebsiella pneumoniae, 25 µg/mL (≈ 59.8 µM); with Escherichia coli [8] it was 0.78 µg/mL (≈ 1.87 µM). In addition, the MIC worked out at 3.12 µg/mL (≈ 7.48 µM) against Bacillus spizizenii [9] and 1.56 µg/mL (≈ 3.73 µM) with Staphylococcus aureus [10].
In the case of `O=[N+]([O-])c1c[nH]c(-c2nnc(-c3ccc[nH]3)o2)c1`, in the assay with Vero, the IC50 was determined as 226 µM. In addition, the Ratio with Escherichia coli [11] and in the assay on Staphylococcus aureus [3] was 2 each time. Further, the MIC in assay [4] was determined as 15.7 µg/mL (≈ 64 µM); in the assay with Candida albicans [5], 1.56 µg/mL (≈ 6.36 µM); against Staphylococcus aureus [6], 1.56 µg/mL (≈ 6.36 µM); in the assay with Staphylococcus aureus [7], 1.56 µg/mL (≈ 6.36 µM); against Klebsiella pneumoniae, 12.5 µg/mL (≈ 51 µM); with Escherichia coli [8] it was 0.78 µg/mL (≈ 3.18 µM). Also, the results for the MIC in the assay with Bacillus spizizenii [9] and in the assay on Staphylococcus aureus [10] were 1.56 µg/mL (≈ 6.36 µM) and 0.78 µg/mL (≈ 3.18 µM), respectively.
Take `Cn1cc([N+](=O)[O-])cc1-c1nnc(-c2ccccc2Br)o1`: the midpoint of inhibition with Vero, the IC50, lay at 303 µM. Also, the Ratio with Candida albicans [1], in the assay on Staphylococcus aureus [2], with Bacillus spizizenii [12] and with Staphylococcus aureus [3] was 2 each time. Also, the MIC in [4] was 12.8 µg/mL (≈ 36.7 µM); in the assay on Candida albicans [5], 1.56 µg/mL (≈ 4.47 µM); with Staphylococcus aureus [6], 1.56 µg/mL (≈ 4.47 µM); with Staphylococcus aureus [7], 0.39 µg/mL (≈ 1.12 µM); against Klebsiella pneumoniae it was 12.5 µg/mL (≈ 35.8 µM); in the assay on Escherichia coli [8], 1.56 µg/mL (≈ 4.47 µM). In addition, the minimum inhibitory concentration (MIC) with Bacillus spizizenii [9] and with Staphylococcus aureus [10] was 0.78 µg/mL (≈ 2.23 µM) throughout.
In the assay with Vero, `COc1cc(/C=C/c2nnc(-c3cc([N+](=O)[O-])cn3C)o2)ccc1O` yielded an IC50 of 202 µM. The Ratio in the assay on Candida albicans [1], in the assay with Staphylococcus aureus [2] and with Staphylococcus aureus [3] was 2 throughout. Also, the MIC is 51.8 µg/mL (≈ 151 µM) in assay [4]; 12.5 µg/mL (≈ 36.5 µM) against Candida albicans [5]; 1.56 µg/mL (≈ 4.56 µM) in the assay on Staphylococcus aureus [6]; 0.39 µg/mL (≈ 1.14 µM) in the assay on Staphylococcus aureus [7]; 50 µg/mL (≈ 146 µM) with Klebsiella pneumoniae; 3.12 µg/mL (≈ 9.13 µM) against Escherichia coli [8]. Moreover, the MIC against Bacillus spizizenii [9] is 1.56 µg/mL (≈ 4.56 µM); in the assay with Staphylococcus aureus [10], 0.78 µg/mL (≈ 2.28 µM).
On to `Cn1cc([N+](=O)[O-])cc1-c1nnc(C2CCCNC2)o1` (stereo not given), for which the IC50 in the assay with Vero stood at 611 µM. In addition, the Ratio in the assay on Candida albicans [1], in the assay on Staphylococcus aureus [2] and in the assay on Staphylococcus aureus [3] was 2 each time. For the same compound, the MIC in [4] was found to be 35.6 µg/mL (≈ 128 µM); in the assay with Candida albicans [5], 1.56 µg/mL (≈ 5.63 µM); in the assay on Staphylococcus aureus [6], 1.56 µg/mL (≈ 5.63 µM); with Staphylococcus aureus [7], 0.39 µg/mL (≈ 1.41 µM); with Klebsiella pneumoniae, 12.5 µg/mL (≈ 45.1 µM); against Escherichia coli [8], 3.12 µg/mL (≈ 11.3 µM). The results for the MIC with Bacillus spizizenii [9] and with Staphylococcus aureus [10] were 1.56 µg/mL (≈ 5.63 µM) and 0.78 µg/mL (≈ 2.81 µM), respectively.
`Cn1cc([N+](=O)[O-])cc1-c1nnc(Cc2ccccc2F)o1` came in with a half-maximal inhibitory concentration (IC50) in the assay on Vero of 245 µM. The Ratio with Candida albicans [1], in the assay with Bacillus spizizenii [12] and with Staphylococcus aureus [3] was 2 throughout. Besides, the minimum inhibitory concentration (MIC) came out at 8.6 µg/mL (≈ 28.5 µM) in assay [4]; 1.56 µg/mL (≈ 5.16 µM) against Candida albicans [5]; 1.56 µg/mL (≈ 5.16 µM) in the assay with Staphylococcus aureus [6]; 1.56 µg/mL (≈ 5.16 µM) against Staphylococcus aureus [7]; 12.5 µg/mL (≈ 41.4 µM) with Klebsiella pneumoniae; 1.56 µg/mL (≈ 5.16 µM) in the assay on Escherichia coli [8]. Further, the MIC against Bacillus spizizenii [9] and against Staphylococcus aureus [10] was 0.78 µg/mL (≈ 2.58 µM) each time.
As for `COc1cccc(-c2nnc(-c3cc([N+](=O)[O-])cn3C)o2)c1`, the midpoint of inhibition in the assay with Vero, the IC50, lay at 299 µM. The Ratio with Candida albicans [1], with Staphylococcus aureus [2] and in the assay on Staphylococcus aureus [3] was 2 throughout. Further, the minimal inhibitory concentration (MIC) in assay [4] amounted to 37.4 µg/mL (≈ 125 µM); in the assay on Candida albicans [5], 1.56 µg/mL (≈ 5.2 µM); against Staphylococcus aureus [6] it was 1.56 µg/mL (≈ 5.2 µM); against Staphylococcus aureus [7], 0.39 µg/mL (≈ 1.3 µM); in the assay with Klebsiella pneumoniae it was 12.5 µg/mL (≈ 41.6 µM); against Escherichia coli [8], 3.12 µg/mL (≈ 10.4 µM). In addition, the MIC worked out at 1.56 µg/mL (≈ 5.2 µM) in the assay on Bacillus spizizenii [9] and 0.78 µg/mL (≈ 2.6 µM) with Staphylococcus aureus [10].
